In the RNAGym collection of RNA variant scans (doi:10.1126/science.aae0568) one finds yeast fitness data, which are given here for 38 variants.

B1: tRNA (parent)
chain: GUUCCGUUGGCGUAAUGGUAACGCGUCUCCCUCCUAAGGAGAAGACUGCGGGUUCGAGUCCCGUACGGAACG

Fewer inactive variants are shown than the library holds.

In the series the parent is B1. The series is described as follows: yeast fitness relative to wild type (ratio to wild type); higher = fitter; tRNA-Arg(CCU), competitive growth, 37 C, YPD. A digest of the protocol: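 Genotype frequency changes were the basis for Darwinian fitness relative to wild type. The frequencies came from 100-nucleotide paired-end sequencing of gene amplicons from the start population and each end population of pooled yeast strains with tRNA-Arg(CCU) gene variants at the native locus. Competition ran in YPD at 37°C for 24 hours in six replicates, genotypes needed ≥ 100 starting reads, and estimates < 0.5 were set to 0.5.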
Regarding GUUCCGUUGGCGUAAUGGUAACGCGUCUCCCUCCUAAGGAGAAGACUGCGGGUGCGAGUCCCGUACGGAUCG, the yeast fitness came out at 0.678.
With GUUCCGUUGGCGUAAUGGUAACGUGUCUCCCUCCUAAGGAAAAGACUGCGGGUUCGAGUCCAGUACGGAACG the figure was 0.605; with GCUCCGUUGGCGUAAUGGUAACGCGUCUCCCUCCUAAGGAGAAGAUUGCGGGUUCGAGUCCCGUACGGAACG, 0.959; with GUUCCGUUGGCGUAAUGGUAACGCGUCUCCCCCGUAAGGAGAAGACUGCGGGUUCGAGUCCCGUUCGGAGCG, no more than 0.5.
As for GUUCCGUUGGCGUAAUGGUAACGCGUCUCCCUCCGAAGGAGAAGACUGCGGGUUCGAGUCCCGUCCGGAACG, the figure is 0.639; as for GUUCCGUUGGCGUAAUGGUAACGCGUCUCCCUCCUAAGGAGAAGACUGCGGGUUCGAGUCCCGUCCGGACCG, 1.03; as for GUUCCGUUGGCGUAAUGGUAACGCGGCUCCCUCCUAAGGAGAAGAAUGCGGGUUCGAGUCCCGUACGGAACG, 0.949.
As for GUUCCGUUGGCGUAAUGGUAACGCGUCUCCCUCCUAAGGAGAAAACUGCGGGUUCGGGUCCCGUACGGAACG, the figure is 0.688.
GUUCCGUUGGCGUAAUGGUCACGCGUUUCCCUCCUGAGGAGAAGACUGCGGGUUCGAGUCCCGUACGGAACG: the yeast fitness turned out to be 0.62.
For GUUCCGUUGGCGUUAUGGUAACGCAUCUCCCUCCAAAGUAGAAGACUGCGGGUUCGAGUCCCGUGCGGAACG, the yeast fitness is no more than 0.5.
For GUUCCGUUGGCGUGAUGGUAACGCGAGUCCCUCCUAAGGAGAAGACUGCGGGUUCGAGUCCCGUACGGAACG, the yeast fitness is no more than 0.5.
For GUUCCGUUGGGGUAAUGGUAACGCGUGUCCCUCCUAAGGAGCAGCCUGCGGGUUCGAGUCCCGUACGGAACG, the yeast fitness was no more than 0.5.
As for GUUCCGUUGACGUAAUGGUAACGCGUCUCCUUCCUAACGAGAAGACUGCGGGUUCGAGUCCCAUGCGCGACG, the figure is no more than 0.5; as for GUUCCGUUGGCGUAAUGGUAACGCGUCUCCCUCCUAAGGAGAAGACUGCGGGUUCGAGUCUCGUACGCAACG, 0.68.
With GUUCCGUUGGCGUAAUGGUAACGCGUCUCCCUCCUAAGGAGAAGACUGGGGGUUAGAGUCCCGUACGGAACG the figure was 0.619; with GUUCCGUUGGCGUAAUGGUAACGCGUCUCCCUCCUAAGGAGAAGACUGCAGGUUCGAGACCCGUACGGAACG, 0.831; with GUUGCGUUGGCGAAAUGGUAACGCGUCUCCCUCCUAAGGAGAAGACUGCGGGUACGAGUCCCGUACGGAACG, no more than 0.5.
In the case of GUUCCGUUGGCGUAAUGGUAACGCGUCUCCUUCCUAAGGAGAAGACAGCGGGUUCGAGUCCCGUACGGAACG, the yeast fitness is 0.817.
Turning to GUUAUGUUGGCGUAAUGGUAAUGCGUCUCCCUCAUAAGGAGAAGACUGCGGGUUCGAGUCGCGUACGGAACG, the yeast fitness was no more than 0.5.
With GUUCCGUUGGCGUAAUGGUAACGCGUCUACCUCCUAAGCAGAAGACUGCGGGUUCGAAUCCCGUACGGAACG the figure was 0.905; with GUUUCGUUGGCGUAAUGGUAACGCAUCUCCCUCCUAAGGAGAAGACUGCGGGUUCGAGUCCCGUACCGAACG, 0.58.
As for GUUUGGUUGGCGUAAUGGUAACGCGUCUGCGUCCUACGGAGAAGACUGCGGGUUCGAGUCCCGUACGGAACG, the figure is 0.627.
With GUUCCGUUGGCGUAAUGGUAACGCGUCUCCCUCCUAAGGAGAAGACUGCCGGUUCGAGUCCCGUACAGAACG the figure was 0.816.
As for GUUCCGUUGGCGUAAUGGUAUCGCGUCUCCCUCCUAUGGAGAAGACUGCGGGUUCGAGUCCCGUACGGAACG, the yeast fitness turned out to be 0.672.
As for GUUCCGUUGGCGUAAUGGUAACGCGUCUCCCUCCUAAGGAGAAGGCUGCGGGUUUGAGUCCCGUGCGGAACG, the figure is 0.544; as for GUUCCGUUCGCGUAAUGGUAACGCGUCUCCCUCCUAAGGAGAAGACUGCGGGUUCGAGUCCCAUACGGAACG, 0.72.
Regarding GUUCCAUUGGAGUCAUGGCAACGCGUCUCCCACCUAAGGAGCAGACUGCGGGUCCGAGUCUCGUACGCAACG, the yeast fitness was no more than 0.5.
As for GUUCCGUUGGCGUAAUGAUAACGCGUCUCCAUCCUAAGGAGAGGACUGCAGGUUCGUGUCCCGUACGGAACG, the figure is 0.572; as for GUUCCGUUGGCGUAAUGCUAAGGCGUCUCCCUCCUAAAGAGAAGACUGCGGGUUCGAGUCCCGUACGGAACG, no more than 0.5; as for GUUUCGUUGGUGUAGUGGUAACGCGUCUCCCUCUUAAGGAGAAGACUGCGGGUCUGAGUCCCGUACGGAACG, 0.501.
For GUUCCGUUGGCGUGAUGGUAACGCGUCUCCCUCCUUAGGAGAAGACUGCGGGUUCGAGUCCCGUGCGGAACG, the yeast fitness is no more than 0.5.
Turning to GUUCCGUUGGCGUAAUGGAAACGCGUCUCCCUCCUAAGGAGAAGACUGCGGGUUCGAGUCACGUACGGAACG, the yeast fitness was found to be 0.673.
GUUCCGUUGGCGUAAUGGUAACGCGUCUCCCUCCUAAGGAGAGGACUGCGGGUUCGAGUUCUGUAUGGACCG: the yeast fitness was no more than 0.5.
As for GUUCCGUUGGCGUAAUGGUAACGCGUCUCCCUUUUAAGCAGAAGACUGCGGGUUCGAGUCCCGUACGGAACG, the yeast fitness came out at 0.605.
With GUUGCGUUGGCGUAAUGGUAACGCGACUCCCCCCUAAGGAGAAGACUGCGGGUUCGAGUCCCGUACGGAACG the figure was 0.565; with GUUCCGUUGGCGUAAUGGUAACGUGCCUCCCUCCUAAGGAGAAGACUGCGGGUUCGAAUCCCGUACGGAACG, 1.01; with GUUCCGUUGGCGUAAUGGUAACGCGUCUCCCUCCUGAGGAGAAGUCUGUGGGUUCGAGUCCCGUACGGAACG, 0.882.
GUUCCGUUGGCGUAAUGGCUACGCGUCUCCCUCCUAAGGAGAAGACUGCGGGUUCGAGUCCCGUACGGAACG: the yeast fitness came to 0.941.
